ChEMBL document CHEMBL4251662, “Alkyl indole-based cannabinoid type 2 receptor tools: Exploration of linker and fluorophore attachment” (Eur J Med Chem, 2018)
The source made the active and inactive calls. No cut-off for these calls is given here.

Columns and labels:
[1] = tested on: HEK293; assay: Effect on forskolin-stimulated cAMP level in HEK293 cells at 10 uM by BRET assay relative to control; assay type: ADME, cell-based; conditions: human, hek293, 10 µM
How it was run: (§1)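 Wild-type HEK293 cells lacking transfected receptor, tested at 10 µM and 1 µM. Forskolin-stimulated cAMP measured by BRET as a check that responses are receptor-mediated.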

[2] = tested on: HEK293; assay: Effect on forskolin-stimulated cAMP level in HEK293 cells at 1 uM by BRET assay relative to control; assay type: ADME, cell-based; conditions: human, hek293, 1 µM; how it was run: as §1
[3] = biological target: T1, Cannabinoid receptor 1 (Homo sapiens, UniProt P21554); assay: Activity at N-terminal HA-tagged human CB1 receptor expressed in HEK293 cells transfected with YFP-Epac-RLuc assessed as effect on forskolin-stimulated cAMP level by BRET assay relative to control; assay type: functional, cell-based
How it was run: (§2)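 BRET cAMP biosensor read-out in HEK293 cells expressing HA-tagged human CB1 or CB2, with forskolin stimulation (5 µM). Concentration-response curves; area-under-curve values normalised to forskolin alone = 100% and basal = 0%. EC50 taken for agonists and IC50 for inverse agonists. Mean of at least three independent experiments, each point in duplicate.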

[4] = biological target: T2, Cannabinoid receptor 2 (Homo sapiens, UniProt P34972); assay: Inverse agonist activity at N-terminal HA-tagged human CB2 receptor expressed in HEK293 cells transfected with YFP-Epac-RLuc assessed as increase in forskolin-stimulated cAMP level by BRET assay relative to control; assay type: functional, cell-based; how it was run: as §2
[5] = biological target: T1, Cannabinoid receptor 1; assay: Activity at N-terminal HA-tagged human CB1 receptor expressed in HEK293 cells transfected with YFP-Epac-RLuc assessed as effect on forskolin-stimulated cAMP level by BRET assay; assay type: functional, cell-based; how it was run: as §2
[6] = biological target: T1, Cannabinoid receptor 1; assay: Displacement of [3H]CP55,940 from N-terminal HA-tagged human CB1 receptor expressed in HEK293 cell membranes after 1 hr by microbeta scintillation counting method; conditions: read-out: Ki
[7] = biological target: T1, Cannabinoid receptor 1; assay: Agonist activity at N-terminal HA-tagged human CB1 receptor expressed in HEK293 cells transfected with YFP-Epac-RLuc assessed as decrease in forskolin-stimulated cAMP level at 10 uM by BRET assay; assay type: functional, cell-based
How it was run: (§3)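 Single-concentration screen at 10 µM in CB receptor-expressing HEK293 cells, run with and without CP55,940 as reference agonist. Forskolin-stimulated cAMP read by BRET biosensor. A fall in cAMP is scored as agonism and a rise as inverse agonism.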

[8] = biological target: T2, Cannabinoid receptor 2; assay: Inverse agonist activity at N-terminal HA-tagged human CB2 receptor expressed in HEK293 cells transfected with YFP-Epac-RLuc assessed as increase in forskolin-stimulated cAMP level at 10 uM by BRET assay; assay type: functional, cell-based
[9] = biological target: T1, Cannabinoid receptor 1; assay: Displacement of [3H]CP55,940 from N-terminal HA-tagged human CB1 receptor expressed in HEK293 cell membranes at 10 uM after 1 hr by microbeta scintillation counting method relative to control
How it was run: (§4)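 Single-point competition screen against [3H]CP55,940 in HEK293 cells over-expressing 3HA-tagged hCB2 or hCB1. Compounds giving more than 50% displacement went on to full concentration-response curves.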

[10] = biological target: T1, Cannabinoid receptor 1; assay: Agonist activity at N-terminal HA-tagged human CB1 receptor expressed in HEK293 cells transfected with YFP-Epac-RLuc assessed as decrease in forskolin-stimulated cAMP level by BRET assay relative to control; assay type: functional, cell-based; how it was run: as §2
[11] = biological target: T2, Cannabinoid receptor 2; assay: Inverse agonist activity at N-terminal HA-tagged human CB2 receptor expressed in HEK293 cells transfected with YFP-Epac-RLuc assessed as increase in forskolin-stimulated cAMP level by BRET assay; assay type: functional, cell-based; how it was run: as §2
[12] = biological target: T2, Cannabinoid receptor 2; assay: Displacement of [3H]CP55,940 from N-terminal HA-tagged human CB2 receptor expressed in HEK293 cell membranes at 10 uM after 1 hr by microbeta scintillation counting method relative to control; how it was run: as §4
[13] = biological target: T2, Cannabinoid receptor 2; assay: Displacement of [3H]CP55,940 from N-terminal HA-tagged human CB2 receptor expressed in HEK293 cell membranes after 1 hr by microbeta scintillation counting method; conditions: read-out: Ki
[14] = tested on: Leishmania donovani; assay: Growth inhibition of Leishmania donovani; assay type: functional, organism-based
[15] = biological target: T2, Cannabinoid receptor 2; assay: Agonist activity at N-terminal HA-tagged human CB2 receptor expressed in HEK293 cells transfected with YFP-Epac-RLuc assessed as decrease in forskolin-stimulated cAMP level by BRET assay; assay type: functional, cell-based; how it was run: as §2
[16] = biological target: T2, Cannabinoid receptor 2; assay: Agonist activity at N-terminal HA-tagged human CB2 receptor expressed in HEK293 cells transfected with YFP-Epac-RLuc assessed as decrease in forskolin-stimulated cAMP level at 10 uM by BRET assay; assay type: functional, cell-based; how it was run: as §3
[17] = biological target: Proprotein convertase subtilisin/kexin type 9 (Homo sapiens) (UniProt Q8NBP7); assay: Inhibition of PCSK9 (unknown origin)
[18] = biological target: Potassium voltage-gated channel subfamily KQT member 2 (Homo sapiens) (UniProt O43526); assay: Agonist activity at KCNQ2 (unknown origin)
[19] = biological target: T2, Cannabinoid receptor 2; assay: Agonist activity at N-terminal HA-tagged human CB2 receptor expressed in HEK293 cells transfected with YFP-Epac-RLuc assessed as decrease in forskolin-stimulated cAMP level by BRET assay relative to control; assay type: functional, cell-based; how it was run: as §2
[20] = biological target: T1, Cannabinoid receptor 1; assay: Agonist activity at N-terminal HA-tagged human CB1 receptor expressed in HEK293 cells transfected with YFP-Epac-RLuc assessed as decrease in forskolin-stimulated cAMP level by BRET assay; assay type: functional, cell-based; how it was run: as §2
[21] = biological target: T3, Free fatty acid receptor 4 (Homo sapiens) (UniProt Q5NUL3); assay: Agonist activity at GPR120 (unknown origin); assay type: functional
T3 sequence (whole entry): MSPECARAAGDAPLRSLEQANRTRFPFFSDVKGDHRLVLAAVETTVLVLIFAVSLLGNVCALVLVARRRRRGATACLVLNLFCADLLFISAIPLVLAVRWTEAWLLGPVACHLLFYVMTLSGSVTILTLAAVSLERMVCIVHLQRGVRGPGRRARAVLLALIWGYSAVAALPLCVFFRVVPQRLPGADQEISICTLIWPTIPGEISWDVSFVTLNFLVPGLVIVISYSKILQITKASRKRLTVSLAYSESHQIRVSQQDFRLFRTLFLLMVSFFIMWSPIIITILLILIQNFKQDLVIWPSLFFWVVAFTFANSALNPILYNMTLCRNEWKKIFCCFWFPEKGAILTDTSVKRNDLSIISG

[22] = biological target: T4, Nicotinamide N-methyltransferase (Homo sapiens) (UniProt P40261); assay: Inhibition of NNMT (unknown origin)
T4 sequence (whole entry): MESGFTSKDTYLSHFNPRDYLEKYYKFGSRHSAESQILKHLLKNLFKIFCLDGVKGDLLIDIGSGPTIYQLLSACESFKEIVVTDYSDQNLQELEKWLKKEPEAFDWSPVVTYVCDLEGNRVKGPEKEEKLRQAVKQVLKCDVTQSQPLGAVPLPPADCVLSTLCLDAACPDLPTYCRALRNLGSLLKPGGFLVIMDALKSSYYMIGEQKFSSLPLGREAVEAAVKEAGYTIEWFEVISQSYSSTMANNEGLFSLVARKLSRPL

[23] = biological target: Interleukin-17A (Homo sapiens) (UniProt Q16552); assay: Inhibition of IL-17 (unknown origin) assessed as disruption of IL-17 protein-protein interaction
[24] = biological target: T5, Potassium voltage-gated channel subfamily KQT member 3 (Homo sapiens) (UniProt O43525); assay: Agonist activity at KCNQ3 (unknown origin)
T5 sequence (whole entry): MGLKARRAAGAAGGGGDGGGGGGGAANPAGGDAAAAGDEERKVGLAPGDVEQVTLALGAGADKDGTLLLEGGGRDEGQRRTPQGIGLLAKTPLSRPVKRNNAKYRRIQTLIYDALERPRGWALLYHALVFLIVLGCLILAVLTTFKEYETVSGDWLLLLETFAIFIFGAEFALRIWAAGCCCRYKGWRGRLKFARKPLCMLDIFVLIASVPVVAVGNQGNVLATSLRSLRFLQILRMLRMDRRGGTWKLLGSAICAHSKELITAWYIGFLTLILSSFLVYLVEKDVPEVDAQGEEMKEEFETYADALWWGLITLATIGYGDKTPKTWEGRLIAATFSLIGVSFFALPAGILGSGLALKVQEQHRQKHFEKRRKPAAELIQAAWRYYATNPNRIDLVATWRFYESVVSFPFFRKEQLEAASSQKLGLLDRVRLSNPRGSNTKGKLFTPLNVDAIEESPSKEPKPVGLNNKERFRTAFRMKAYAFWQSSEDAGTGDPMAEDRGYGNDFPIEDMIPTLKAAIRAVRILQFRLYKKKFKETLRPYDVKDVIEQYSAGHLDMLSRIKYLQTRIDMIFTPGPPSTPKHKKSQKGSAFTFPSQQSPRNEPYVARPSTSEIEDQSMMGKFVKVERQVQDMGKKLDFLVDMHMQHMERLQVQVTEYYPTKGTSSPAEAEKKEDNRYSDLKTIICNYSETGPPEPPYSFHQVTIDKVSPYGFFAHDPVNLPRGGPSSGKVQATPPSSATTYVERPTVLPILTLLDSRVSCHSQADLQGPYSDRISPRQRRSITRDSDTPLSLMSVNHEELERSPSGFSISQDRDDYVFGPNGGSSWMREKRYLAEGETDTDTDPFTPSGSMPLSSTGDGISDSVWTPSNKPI

T1 sequence (P21554 whole entry): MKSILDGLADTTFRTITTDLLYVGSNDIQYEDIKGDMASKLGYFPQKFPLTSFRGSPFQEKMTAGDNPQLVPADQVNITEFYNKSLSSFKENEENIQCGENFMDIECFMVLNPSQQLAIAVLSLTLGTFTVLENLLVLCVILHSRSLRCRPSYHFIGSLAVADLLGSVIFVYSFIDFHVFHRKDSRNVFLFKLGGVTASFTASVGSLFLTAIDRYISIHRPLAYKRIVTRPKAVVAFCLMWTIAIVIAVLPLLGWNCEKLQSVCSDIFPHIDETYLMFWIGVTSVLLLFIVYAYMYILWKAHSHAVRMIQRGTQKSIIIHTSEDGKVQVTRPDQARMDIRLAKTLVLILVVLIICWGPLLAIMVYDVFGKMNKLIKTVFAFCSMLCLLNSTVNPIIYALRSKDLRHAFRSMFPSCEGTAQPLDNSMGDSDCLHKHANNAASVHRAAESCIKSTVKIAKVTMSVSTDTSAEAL
T2 sequence (P34972 whole entry): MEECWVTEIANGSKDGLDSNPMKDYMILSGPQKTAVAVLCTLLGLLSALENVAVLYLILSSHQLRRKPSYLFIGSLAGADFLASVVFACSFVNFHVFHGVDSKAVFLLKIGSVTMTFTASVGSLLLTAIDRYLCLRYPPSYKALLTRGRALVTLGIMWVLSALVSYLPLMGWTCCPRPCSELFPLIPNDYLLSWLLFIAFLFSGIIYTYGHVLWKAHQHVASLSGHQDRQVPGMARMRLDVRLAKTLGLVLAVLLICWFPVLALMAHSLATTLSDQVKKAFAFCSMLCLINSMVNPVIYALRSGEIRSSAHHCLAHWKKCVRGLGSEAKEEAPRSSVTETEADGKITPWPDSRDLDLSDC
Chain of Proprotein convertase subtilisin/kexin type 9 (Homo sapiens) (Q8NBP7 31-152 limits assumed): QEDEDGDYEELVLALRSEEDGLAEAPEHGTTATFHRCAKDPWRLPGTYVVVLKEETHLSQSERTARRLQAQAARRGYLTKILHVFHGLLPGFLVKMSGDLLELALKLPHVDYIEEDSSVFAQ
Chain of Proprotein convertase subtilisin/kexin type 9 (Homo sapiens) (Q8NBP7 153-692 limits assumed): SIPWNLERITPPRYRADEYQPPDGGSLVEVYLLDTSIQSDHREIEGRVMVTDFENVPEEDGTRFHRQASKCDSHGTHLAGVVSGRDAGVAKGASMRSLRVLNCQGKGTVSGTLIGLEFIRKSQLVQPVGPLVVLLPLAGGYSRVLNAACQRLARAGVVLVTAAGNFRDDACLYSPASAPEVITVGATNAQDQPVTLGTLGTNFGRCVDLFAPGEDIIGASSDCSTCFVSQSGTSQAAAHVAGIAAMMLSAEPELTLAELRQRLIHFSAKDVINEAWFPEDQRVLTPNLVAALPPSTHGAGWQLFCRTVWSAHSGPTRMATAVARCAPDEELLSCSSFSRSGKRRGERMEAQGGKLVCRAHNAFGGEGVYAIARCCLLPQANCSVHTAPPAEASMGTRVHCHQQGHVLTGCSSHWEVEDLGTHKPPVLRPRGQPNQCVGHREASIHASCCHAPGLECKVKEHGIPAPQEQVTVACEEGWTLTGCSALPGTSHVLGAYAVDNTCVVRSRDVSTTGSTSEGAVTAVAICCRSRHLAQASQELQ
Chain of Interleukin-17A (Homo sapiens) (Q16552 whole entry): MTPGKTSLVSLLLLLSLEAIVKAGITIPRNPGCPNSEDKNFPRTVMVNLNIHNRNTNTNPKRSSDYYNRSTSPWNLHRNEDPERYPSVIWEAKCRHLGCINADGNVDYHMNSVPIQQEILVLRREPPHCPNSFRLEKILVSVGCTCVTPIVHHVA
Chain of Potassium voltage-gated channel subfamily KQT member 2 (Homo sapiens) (O43526 whole entry): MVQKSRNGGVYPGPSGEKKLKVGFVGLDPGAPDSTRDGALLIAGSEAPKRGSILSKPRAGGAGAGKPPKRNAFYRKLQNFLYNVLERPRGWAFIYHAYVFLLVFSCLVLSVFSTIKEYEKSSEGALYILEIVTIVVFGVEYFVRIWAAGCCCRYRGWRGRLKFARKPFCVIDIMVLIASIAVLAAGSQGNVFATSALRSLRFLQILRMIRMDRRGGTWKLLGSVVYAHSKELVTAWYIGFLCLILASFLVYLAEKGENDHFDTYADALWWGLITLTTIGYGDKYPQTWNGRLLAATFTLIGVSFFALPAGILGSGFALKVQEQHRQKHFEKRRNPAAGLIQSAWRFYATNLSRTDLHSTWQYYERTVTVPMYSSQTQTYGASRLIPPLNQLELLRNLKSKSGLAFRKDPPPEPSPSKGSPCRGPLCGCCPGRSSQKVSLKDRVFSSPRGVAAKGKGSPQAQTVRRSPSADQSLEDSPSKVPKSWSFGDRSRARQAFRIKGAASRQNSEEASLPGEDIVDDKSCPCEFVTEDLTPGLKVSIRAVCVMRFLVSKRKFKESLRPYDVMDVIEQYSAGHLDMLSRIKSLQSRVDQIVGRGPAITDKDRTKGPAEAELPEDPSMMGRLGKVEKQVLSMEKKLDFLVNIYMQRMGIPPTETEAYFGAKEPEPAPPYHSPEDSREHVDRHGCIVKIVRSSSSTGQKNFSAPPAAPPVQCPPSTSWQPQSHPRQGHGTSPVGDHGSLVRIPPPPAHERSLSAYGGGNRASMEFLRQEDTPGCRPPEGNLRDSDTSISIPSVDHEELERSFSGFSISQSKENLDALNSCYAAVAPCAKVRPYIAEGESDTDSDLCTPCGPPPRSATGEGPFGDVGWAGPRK

## Cc1ccc(Cn2nc(C(=O)N[C@@H]3C(C)(C)[C@@H]4CC[C@@]3(C)C4)cc2-c2ccc(Cl)c(C)c2)cc1
[1]
  Activity: 94.5%
[2]
  Activity: 99.8%
[3]
  Emax: inactive
[4]
  Emax: 212%
[5]
  Activity: inactive

## COC(=O)CCCCOc1cccc2c(C(=O)c3ccc(OC)cc3)cn(CC3CCOCC3)c12
[6]
  Ki: 1.58 µM
[7]
  Activity: Active
[1]
  Activity: 160.6%
[2]
  Activity: 124.3%
[8]
  Activity: Active
[9]
  inhibition: > 50%
[10]
  Emax: 77.8%
[11]
  IC50: > 10 µM
[12]
  inhibition: > 50%
[4]
  Emax: 166%
[13]
  Ki: 0.201 µM

## COc1ccc(C(=O)c2cn(CC3CCOCC3)c3c(OCCCCCCNC(C)=O)cccc23)cc1
[6]
  Ki: 3.92 µM
[7]
  Activity: Active
[1]
  Activity: 128%
[2]
  Activity: 114.8%
[8]
  Activity: Active
[9]
  inhibition: > 50%
[10]
  Emax: 74.3%
[11]
  IC50: > 10 µM
[12]
  inhibition: > 50%
[4]
  Emax: 151%
[13]
  Ki: 1.97 µM

## COc1ccc(C(=O)c2cn(CC3CCOCC3)c3ccc(O)cc23)cc1
[14]
  growth inhibition (GI): inactive
[15]
  EC50: 0.0044 µM
[6]
  Ki: 1.41 µM
[7]
  Activity: Active
[1]
  Activity: 109.6%
[2]
  Activity: 105.5%
[16]
  Activity: Active
[17]
  inhibition: inactive
[18]
  Activity: inactive
[19]
  Emax: 65.7%
[9]
  inhibition: > 50%
[10]
  Emax: 62.2%
[12]
  inhibition: > 50%
[13]
  Ki: 0.12 µM
[20]
  EC50: 0.0629 µM
[21]
  Activity: inactive
[22]
  inhibition: inactive
[23]
  inhibition: inactive
[24]
  Activity: inactive

## COc1ccc(C(=O)c2cn(CC3CCOCC3)c3c(OCCCCC(=O)O)cccc23)cc1
[6]
  Ki: > 10 µM
[7]
  Activity: Active
[1]
  Activity: 129.1%
[2]
  Activity: 105.6%
[8]
  Activity: Active
[9]
  inhibition: > 50%
[10]
  Emax: 82.5%
[11]
  IC50: > 10 µM
[12]
  inhibition: > 50%
[4]
  Emax: 124%
[13]
  Ki: 1.31 µM

## CCCOc1cccc2c(C(=O)c3ccc(OC)cc3)cn(CC3CCOCC3)c12
[6]
  Ki: 0.505 µM
[1]
  Activity: 133.9%
[2]
  Activity: 105.4%
[3]
  Emax: inactive
[8]
  Activity: Active
[9]
  inhibition: > 50%
[11]
  IC50: 0.0306 µM
[12]
  inhibition: > 50%
[4]
  Emax: 263%
[13]
  Ki: 0.0057 µM
[5]
  Activity: inactive

## COc1ccc(C(=O)c2cn(CC3CCOCC3)c3c(O)cccc23)cc1
[14]
  growth inhibition (GI): inactive
[6]
  Ki: 3.58 µM
[7]
  Activity: Active
[1]
  Activity: 135.3%
[2]
  Activity: 104.3%
[17]
  inhibition: inactive
[18]
  Activity: inactive
[8]
  Activity: Active
[9]
  inhibition: > 50%
[10]
  Emax: 64.3%
[11]
  IC50: 0.272 µM
[12]
  inhibition: > 50%
[4]
  Emax: 190%
[13]
  Ki: 0.0539 µM
[20]
  EC50: 0.632 µM
[21]
  Activity: inactive
[22]
  inhibition: inactive
[23]
  inhibition: inactive
[24]
  Activity: inactive
